The target in test [1] is Transforming protein RhoA/Rho-related GTP-binding protein RhoC (Homo sapiens, UniProt P61586+P08134). Description: Inhibition of RhoA/C-mediated transcriptional response in human PC3 cells by serum response factor-luciferase reporter gene assay. The class given is cell-based. The settings on record: pc-3.
Test [2] deals with PC-3. Description: Cytotoxicity against human PC3 cells assessed as inhibition of mitochondrial metabolism at 100 uM by WST-1 assay. In kind it is functional. A general note: Formazan colour is commonly taken as a measure of viable cells.
The test system of test [3] is PC-3. Description: Cytotoxicity against human PC3 cells assessed as inhibition of mitochondrial metabolism at 10 uM by WST-1 assay. The class given is functional.
Test [4] relates to PC-3. As to the kind of experiment: Antiinvasive activity in human PC3 cells at 100 uM by Matrigel cell invasion assay. The class given is functional. An outline of the steps:
(§1)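 PC-3 cells (2 × 10^5) were seeded in low-serum DMEM (0.5% FBS) in the upper chamber of 24-well Matrigel inserts, with compound or DMSO. The lower well held the same 0.5% FBS medium, and cells were incubated 24 h at 37 °C in 5% CO2. Inserts were methanol-fixed, stained with 0.5% crystal violet, and non-invaded cells were wiped off. Stain was extracted in 20% acetic acid and read at 595 nm.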

Test [5] deals with PC-3. Description: Antiinvasive activity in human PC3 cells at 10 uM by Matrigel cell invasion assay. In kind it is functional. An outline of the steps:
as §1

On to `O=C(Nc1ccccc1C(=O)Nc1ccc(Cl)cc1)c1cc(C(F)(F)F)cc(C(F)(F)F)c1`, for which, in test [1], the IC50 (commonly the concentration that inhibits the measured activity by half) is greater than 100 µM.

`O=C(CONC(=O)c1cc(C(F)(F)F)cc(C(F)(F)F)c1)Nc1cccc(Cl)c1` registered an IC50 in test [1] of 5.9 µM.

In the case of `O=C(CONC(=O)c1ccccc1)Nc1ccc(Cl)cc1`, the IC50 in test [1] is greater than 100 µM.

In test [1], `O=C(CNC(=O)c1cc(C(F)(F)F)cc(C(F)(F)F)c1)Nc1ccc(Cl)cc1` registered an IC50 of 33 µM.

Compound `O=C(CC1CC(c2cc(C(F)(F)F)cc(C(F)(F)F)c2)=NO1)Nc1ccc(Cl)cc1` (centres undefined) had an IC50 in test [1] of 4.2 µM. For the same compound, the inhibition (in general, the share of the control response that was lost under treatment) at 100 µM in the test on PC-3 [2] was determined as 38%.

Compound `O=C(NCCCNc1ccc(Cl)cc1)c1cc(C(F)(F)F)cc(C(F)(F)F)c1` gave an IC50 in test [1] of 5.1 µM.

`O=C(N[C@@H]1CCC[C@@H]1C(=O)Nc1ccc(Cl)cc1)c1cc(C(F)(F)F)cc(C(F)(F)F)c1` gave an IC50 in test [1] greater than 100 µM.

In test [1], `O=C(CONC(=O)c1cccc(C(F)(F)F)c1)Nc1ccc(Cl)cc1` came in with an IC50 of 27 µM. Also, the inhibition at 10 µM in the test on PC-3 [3] turned out to be 0%. Besides, the inhibition at 100 µM with PC-3 [2] worked out at 58%.

For the compound `O=C(Nc1ccc(Cl)cc1)c1cccc(NC(=O)c2cc(C(F)(F)F)cc(C(F)(F)F)c2)c1`, the IC50 in test [1] came out at 1.7 µM.

Regarding `O=C(Nc1ccc(Cl)cc1)c1ccc(NC(=O)c2cc(C(F)(F)F)cc(C(F)(F)F)c2)cc1`, the IC50 in test [1] is greater than 100 µM. The compound further had an inhibition at 100 µM in the test on PC-3 [4] of 0%.

In test [1], `O=C(Nc1ccc(Cl)cc1)C1CCCN1C(=O)c1cc(C(F)(F)F)cc(C(F)(F)F)c1` (centres undefined) came in with an IC50 of 69 µM. The inhibition at 100 µM in the test on PC-3 [4] was determined as 78%.

As for `O=C(NCCc1cn(-c2ccc(Cl)cc2)nn1)c1cc(C(F)(F)F)cc(C(F)(F)F)c1`, in test [1], the IC50 was greater than 100 µM.

`O=C(CONC(=O)c1cc(C(F)(F)F)cc(C(F)(F)F)c1)Nc1ccccc1` yielded an IC50 in test [1] of 36 µM. In addition, the inhibition at 10 µM with PC-3 [3] turned out to be 0%. In the test with PC-3 [2], the inhibition at 100 µM came to 37%.

Take `O=C(CCc1cn(-c2cc(C(F)(F)F)cc(C(F)(F)F)c2)nn1)Nc1ccc(Cl)cc1`: in test [1], the IC50 was greater than 100 µM.

`O=C(CCCNC(=O)c1cc(C(F)(F)F)cc(C(F)(F)F)c1)Nc1ccc(Cl)cc1` gave an IC50 in test [1] of 21 µM.

Regarding `O=C(NCCCOc1ccc(Cl)cc1)c1cc(C(F)(F)F)cc(C(F)(F)F)c1`, in test [1], the IC50 came out at 8.9 µM. For the same compound, the inhibition at 100 µM with PC-3 [4] was determined as 26%.

Take `O=C(Nc1cc(C(F)(F)F)cc(C(F)(F)F)c1)C1CCN(C(=O)c2ccc(Cl)cc2)CC1`: the IC50 in test [1] amounted to 10 µM. The inhibition at 10 µM in the test on PC-3 [3] came out at 10%. In addition, in the test on PC-3 [2], the inhibition at 100 µM amounted to 88%.

As for `O=C(CONC(=O)c1cc(C(F)(F)F)cc(C(F)(F)F)c1)Nc1ccc(Cl)cc1`, the IC50 in test [1] is 4.7 µM.

In turn, `O=C(CCNC(=O)c1cc(C(F)(F)F)cc(C(F)(F)F)c1)Nc1ccc(Cl)cc1` displayed a concentration for half-maximal inhibition (IC50) in test [1] of 38 µM. Also, the inhibition at 100 µM in the test on PC-3 [2] was found to be 10%.

Compound `O=C(CCNC(=O)c1cc(C(F)(F)F)cc(C(F)(F)F)c1)NCc1ccc(Cl)cc1` displayed an IC50 in test [1] greater than 100 µM.

Turning to `O=C(c1cc(C(F)(F)F)cc(C(F)(F)F)c1)N1CCC(=O)N(c2ccc(Cl)cc2)CC1`, the IC50 in test [1] was greater than 100 µM.

Take `O=C(CCNCc1cc(C(F)(F)F)cc(C(F)(F)F)c1)Nc1ccc(Cl)cc1`: the IC50 in test [1] was found to be 8.1 µM. This compound came in with an inhibition (INH) in the test on PC-3 [5] of 47%.

In test [1], `O=C(CC1CCCCN1C(=O)c1cc(C(F)(F)F)cc(C(F)(F)F)c1)Nc1ccc(Cl)cc1` (centres undefined) yielded an IC50 of 9.5 µM. For the same compound, the inhibition at 100 µM in the test on PC-3 [2] stood at 14%.

`O=C(CONC(=O)c1ccc(C(F)(F)F)cc1)Nc1ccc(Cl)cc1` returned an IC50 in test [1] of 29 µM. Besides, the inhibition at 10 µM in the test on PC-3 [3] was found to be 0%. In addition, the inhibition at 100 µM in the test on PC-3 [2] was determined as 56%.

In test [1], `O=C(NCc1csc(-c2ccc(Cl)cc2)n1)c1cc(C(F)(F)F)cc(C(F)(F)F)c1` yielded an IC50 of 4.1 µM.

In test [1], `O=C(CCCCNC(=O)c1cc(C(F)(F)F)cc(C(F)(F)F)c1)Nc1ccc(Cl)cc1` gave an IC50 greater than 100 µM.

As for `FC(F)(F)c1cc(CNCCCNc2ccc(Cl)cc2)cc(C(F)(F)F)c1`, the IC50 in test [1] is 9.1 µM. Further, in the test on PC-3 [4], 100 µM produced 86% inhibition.

For the compound `O=C(Nc1ccc(Cl)cc1)C1CCN(C(=O)c2cc(C(F)(F)F)cc(C(F)(F)F)c2)C1` (centres undefined), the half-inhibitory concentration (IC50) in test [1] came out at 16.3 µM. Besides, in the test with PC-3 [2], the inhibition at 100 µM came out at 67%.

Compound `O=C(Nc1ccc(Cl)cc1)C1CCN(C(=O)c2cc(C(F)(F)F)cc(C(F)(F)F)c2)CC1` yielded an IC50 in test [1] of 16 µM.

For `O=C(c1cc(C(F)(F)F)cc(C(F)(F)F)c1)N1CCC(Nc2ccc(Cl)cc2)CC1`, the IC50 in test [1] turned out to be 10.8 µM. Also, the inhibition at 10 µM with PC-3 [3] amounted to 19%. In addition, the inhibition at 100 µM with PC-3 [2] came to 0%.

Take `O=C(NCCC(=O)N1CCc2cc(Cl)ccc21)c1cc(C(F)(F)F)cc(C(F)(F)F)c1`: the IC50 in test [1] was found to be 13 µM. The same compound returned an inhibition at 100 µM in the test on PC-3 [4] of 0%. Besides, the “inhibition (INH)” value in the test on PC-3 [5] stood at 0%.

`CN(C(=O)CCNC(=O)c1cc(C(F)(F)F)cc(C(F)(F)F)c1)c1ccc(Cl)cc1` came in with an IC50 in test [1] greater than 100 µM.

In test [1], `O=C(CONC(=O)c1ccc(Cl)cc1)Nc1cc(C(F)(F)F)cc(C(F)(F)F)c1` showed an IC50 of 8.6 µM.

Values taken from ChEMBL document CHEMBL1153198, “Design, synthesis and prostate cancer cell-based studies of analogs of the Rho/MKL1 transcriptional pathway inhibitor, CCG-1423” (Bioorg Med Chem Lett, 2010).
